# In the library only some 1.5% were active in any assay of this set; here they are far more common.
# CCR6 antagonist: antagonists of human CCR6 receptor. CHO-K1 CCR6 PathHunter beta-arrestin, luminescence, CCL20-stimulated. inhibition, % at 20 µM. 0.49% of 340,000 active. AID 493098;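 active = compounds whose inhibition of the agonist-driven luminescence signal at 20 µM reaches about 50%, limit read from the data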;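 also: cells stimulated with CCL20 at 14 nM final; plate controls were DMSO with CCL20 for no effect and DMSO without agonist for full effect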
# APJ ag: agonists of human APJ apelin receptor | P35414 | CHO-K1 APJ PathHunter beta-arrestin, luminescence; 0% DMSO wells, 100% apelin | activation, % at 20 µM | 0.11% of 330,000 active | AID 2520;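 active = activation more than six SD over the plate average, tested at 20 µM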;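 also: 0% = DMSO alone and 100% = apelin-13 at 10 nM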
# Target sequence (P35414 whole entry, looked up): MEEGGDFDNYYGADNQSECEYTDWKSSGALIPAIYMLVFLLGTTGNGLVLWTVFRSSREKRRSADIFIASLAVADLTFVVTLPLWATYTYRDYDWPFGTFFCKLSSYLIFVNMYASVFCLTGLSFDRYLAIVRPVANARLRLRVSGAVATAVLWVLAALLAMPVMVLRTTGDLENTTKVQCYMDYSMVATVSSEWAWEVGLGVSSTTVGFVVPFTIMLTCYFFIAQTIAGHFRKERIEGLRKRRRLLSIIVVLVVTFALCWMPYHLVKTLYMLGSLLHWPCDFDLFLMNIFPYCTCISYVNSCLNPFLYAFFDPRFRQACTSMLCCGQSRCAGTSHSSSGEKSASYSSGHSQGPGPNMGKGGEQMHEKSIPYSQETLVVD
#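 Test system – PathHunter CHO-K1 APJ (AGTRL-1) beta-arrestin reporter cells · Input – 1000 cells/well · Compound – single test compound dose, 20 µM final, 1% DMSO · Times – compound stimulation 90 min at 25 °C, detection 60 min · Technique – beta-gal luminescence · Read-out basis – APJ–arrestin association signal · Control set – negative DMSO alone, positive Apelin-13 at 10 nM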
# CXCR6 inh: inhibitors of human CXCR6 receptor; O00574; CHO-K1 PathHunter CXCR6 beta-arrestin, luminescence; inhibition, % at 20 µM; 0.36% of 360,000 active; AID 602244; in the data active = inhibition above about 34%, passing the limit was not always enough;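 also: antagonist mode with CXCL16 agonist at 10 nM final; 0% = 10 nM CXCL16 with DMSO and 100% = unstimulated wells without agonist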
# APJ antag: antagonists of human APJ apelin receptor; P35414; CHO-K1 APJ beta-arrestin complementation, luminescence; inhibition, % at 20 µM; 0.32% of 330,000 active;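 active = inhibition above about 40% at 20 µM, limit read from the data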;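 also: cells challenged with 10 nM apelin-13 agonist together with compound; plate controls were apelin-13 plus DMSO wells for no effect and DMSO wells lacking apelin-13 for full effect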
# EBI2 block: EBI2 (human) antagonism; EBI2 beta-arrestin recruitment, luminescence, 7a,25-OHC stimulated; inhibition, % at 5 µM; 0.81% of 360,000 active; AID 651636; in the data active = inhibition above about 38%;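 also: enzyme fragment complementation signal reports receptor beta-arrestin coupling in cells; 0% = agonist plus DMSO wells and 100% = wells without agonist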
# CXCR6 confirm: confirmation of human CXCR6 receptor antagonists; shares compounds with CXCR6 inh; CHO-K1 CXCR6 PathHunter beta-arrestin, luminescence; inhibition, % at 20 µM; 65% of 700 active; AID 602409;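 active = mean inhibition over four retests above 40%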;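 also: receptor stimulated with 10 nM CXCL16 agonist; beta-galactosidase fragment complementation upon beta-arrestin recruitment to receptor; plate controls were CXCL16 plus DMSO for no effect and DMSO without CXCL16 for full effect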
# Starred values were filed as active, the others as inactive; nt = not tested or not shown.
SMILES,CCR6 antagonist,APJ ag,CXCR6 inh,APJ antag,EBI2 block,CXCR6 confirm
COc1ccc(N2CCN(C(CNC(=O)OCc3ccccc3)c3ccco3)CC2)cc1 (stereo unspecified),2,1,-1,2,2,nt
O=C(c1ccoc1)N1CCN(c2cc(-c3cccc(F)c3)nc3cc(-c4cccc(Cl)c4)nn23)CC1,nt,nt,-4,nt,23,nt
O=C1OCCN1C(=O)[C@H]1[C@H](c2ccc(Cl)cc2)C(c2ccc(F)cc2)=NN1c1ccc(Br)cc1,13,nt,38*,nt,14,-7
O=C1C=CC(=O)N1CCNc1ncc(C(F)(F)F)cc1Cl,nt,-1,97*,-12,11,77*
O=C1c2cccc3c([N+](=O)[O-])ccc(c23)C(=O)N1Cc1cccnc1,nt,nt,60*,nt,39,65*
CN(C)c1ccc(/C=C2/NC(=O)NC2=O)cc1,4,-1,14,3,6,nt
CCOC(=O)C1(Cc2ccc(Cl)cc2)CCN(C(=O)c2ccoc2)CC1,16,-1,8,16,0,nt
COc1ccc(/C=N/Nc2ccccc2)cc1Cn1nc(C)c([N+](=O)[O-])c1C,37,-4,51*,8,13,13
COc1cccc(-n2nc(C#N)c(Cl)cc2=O)c1,36,-3,50*,49*,47*,51*
COC(=O)c1ccc(NC(=O)c2nc(S(=O)(=O)Cc3cccc(C)c3)ncc2Cl)cc1,67*,-11,66*,34,47*,61*
COc1ccc(-c2cc(=O)n(-c3ccc([N+](=O)[O-])cc3)[nH]2)cc1,38,-5,41*,29,1,14
CN(C)c1cc(Nc2ccc(O)cc2)c([N+](=O)[O-])c2nonc12,26,-1,16,-11,-2,nt
O=C1CCCC2=C1CC(C(=O)OCc1ccccc1)C(=O)N2Cc1ccccc1 (stereo unspecified),2,nt,10,nt,-7,nt
Cc1ccc(N(CC(=O)N2CCn3c2nc2ccccc23)S(=O)(=O)c2c(C)n[nH]c2C)cc1,4,1,-5,-11,3,nt
CCCC(=O)OCCNc1cc(SCCC(=O)OC)c2nonc2c1[N+](=O)[O-],62*,-4,50*,20,-9,63*
CN(C)/C=C/c1oc2ccc(O)cc2c1[N+](=O)[O-],61*,-7,42*,49*,3,66*
CCSc1nc2ccccc2n1C(=O)/C=C/c1ccc(OC)c(OC)c1,48,2,18,15,33,nt
CC1=C(C(=O)Nc2ccccc2C(=O)N2CCC(C)CC2)SCCO1,-4,6,7,12,0,nt
Cc1nn(CC(=O)Nc2ccc(Br)cc2F)c(=O)c2cccn12,-9,-2,0,-32,5,nt
COc1ccc(-n2nnnc2CNC(=O)c2ccc3c(c2)OCO3)cc1,8,-4,-1,-1,7,nt
O=C(NCCc1ccccc1Cl)C1CCC(=O)N(C2CCCCCC2)C1 (stereo unspecified),9,-6,-2,17,-3,nt
Cc1cc(OC(=O)Cc2cccc3ccccc23)c([N+](=O)[O-])c(=O)[nH]1,-9,-5,39*,5,-13,-2
C=C1C(=O)C23C(O)C1CCC2C12CCCC(C)(COC(C)=O)C1C(O)C3(O)OC2 (stereo unspecified),103*,nt,76*,nt,77*,95*
CCCOc1ccc(C(=O)NNC(=S)NC(=O)c2cccs2)cc1,64*,-10,53*,10,11,28
CCOC(=O)C1CCN(Cc2ccccc2C(F)(F)F)CC1,15,-1,-2,1,-2,nt
SMILES,CCR6 antagonist,APJ ag,CXCR6 inh,APJ antag,EBI2 block,CXCR6 confirm
C=CCN(c1ccc(F)cc1)S(=O)(=O)c1cc(C(=O)NC2CC2)ccc1Cl,nt,nt,8,nt,2,nt
Cc1ccc(NC(=S)NNC(=S)NNc2ccccc2)cc1C,nt,nt,40*,nt,26,37
COC(=O)CN1C(=O)[C@H]2[C@@H](c3ccc(C)o3)N3C(=O)CN(Cc4ccccn4)C(=O)[C@@]3(C)[C@H]2C1=O,4,5,104*,2,-4,3
Cc1cc(N/N=C/c2ccc(O)cc2)c2cccc(C)c2n1,21,11,-8,-2,13,nt
CCc1nnc(NC(=O)c2cc(-c3ccncc3)nc3ccccc23)s1,-3,-1,47*,-13,-11,29
C=CS(=O)(=O)c1ccc(Oc2ccc(S(=O)(=O)C=C)cc2)cc1,74*,0,64*,39,47*,66*
CC(=O)OC1CCC2(C)C(CCC3C4CC=C(C(C)=O)C4(C)OC(=O)CC32)C1 (stereo unspecified),nt,nt,50*,nt,52*,46*
CC(=O)Nc1ccc(S(=O)(=O)N(C)CC(=O)N/N=C/c2ccc(C(=O)O)cc2)cc1,-6,-1,88*,-10,-13,-3
COc1ccc(/C=C/c2ccc3cccc(O)c3n2)c(OC)c1OC,61*,-7,38*,31,15,44*
O=C(NCc1ccco1)c1nc2ccccc2s1,6,-4,41*,5,-8,11
O=c1[nH]c(SCc2ccc(Cl)cc2)nc2ccccc12,-9,-3,82*,19,-3,15
Cc1ccc(CNC(=O)c2cc(=O)c3cc(C)ccc3o2)cc1,-2,-5,-5,12,13,nt
Cc1ccc(S(=O)(=O)N2C[C@H]3[C@H]4C(=O)N(c5ccccc5)C(=O)[C@H]4C[C@H](OC(=O)NCc4ccccc4)[C@@]3(O)C2)cc1,nt,nt,-4,nt,2,nt
CCn1nccc1C(=O)Nc1nc2ccccc2n1CCN1CCCCC1,54*,1,64*,18,-2,48*
CCOC(=O)N1CCN(S(=O)(=O)c2cccc3ccc(C)nc23)CC1,-3,1,84*,0,-4,15
CCOc1ccc(N(CC(=O)N/N=C/c2ccccn2)S(=O)(=O)c2ccc(Cl)cc2)cc1,19,-10,40*,-9,5,41*
O=C1c2cccc3c([N+](=O)[O-])ccc(c23)C(=O)N1c1ccccn1,nt,0,52*,30,24,52*
O=C(NC(=S)N1CCN(c2c(Cl)cccc2[N+](=O)[O-])CC1)c1cccs1,45,-3,38*,7,13,35
C[C@@H]1CC[C@H](Cc2ccc(-n3cccc3)cc2)N1C(=O)OC(C)(C)C,nt,nt,53*,nt,11,10
CCCCCCCCCCOC(=O)Cn1c(COc2ccc(Cl)cc2)[n+](C)c2ccccc21,13,-3,41*,37,12,-8
CC(C)c1ccc(OCC(=O)NNC(=S)NC(=O)c2ccco2)c(Br)c1,48,-10,36,28,4,nt
Cc1cccc(Nc2nc(-c3ccncc3)cs2)c1,-25,-1,-6,-14,34,nt
